Laboratory results taken from ChEMBL document CHEMBL4689842, “EUbOPEN Chemogenomics Library wave 1” (2021).

System: U2OS
Experiment: Multiplex assay against U2OS
Assay type: toxicity, cell-based
Conditions: human
How it was run: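 At seeding, live cells were stained with Hoechst33342, BioTracker Green Microtubule Cytoskeleton Dye, MitoTracker Red and Annexin V Alexa Fluor 680. After compound addition they were imaged on a CQ1 microscope at 37°C and 5% CO2, and CellPathfinder machine-learning gating sorted them into Hoechst high-intensity objects or normal cells, with normal cells further split into healthy, pyknosed or fragmented nuclei and pyknosed cells into mitotic or apoptotic. Tubulin, mitochondrial-mass and membrane-permeability phenotypes are given as per cents of cells with healthy nuclei.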

[1] = 12 h, 1 µM, compound concentration 1 uM, replicate 1
[2] = 12 h, 1 µM, compound concentration 1 uM, replicate 2
[3] = 12 h, 10 µM, compound concentration 10 uM, replicate 1
[4] = 12 h, 10 µM, compound concentration 10 uM, replicate 2
[5] = 24 h, 1 µM, compound concentration 1 uM, replicate 1
[6] = 24 h, 1 µM, compound concentration 1 uM, replicate 2
[7] = 24 h, 10 µM, compound concentration 10 uM, replicate 1
[8] = 24 h, 10 µM, compound concentration 10 uM, replicate 2
[9] = 48 h, 1 µM, compound concentration 1 uM, replicate 1
[10] = 48 h, 1 µM, compound concentration 1 uM, replicate 2
[11] = 48 h, 10 µM, compound concentration 10 uM, replicate 1
[12] = 48 h, 10 µM, compound concentration 10 uM, replicate 2

SMILES: Cc1cc(C)c(S(=O)(=O)N(Cc2ccc(-c3cccc(S(C)(=O)=O)c3)cc2)Cc2ccc(C(F)(F)F)o2)c(C)c1
- Population Apoptotic (%) [1]: 50%
- Population Fragmented Nuclei (%) [1]: 9%
- Population Healthy Nuclei (%) [1]: 84%
- Population Hoechst High Intensity Objects (%) [1]: 7%
- Population Membrane Permeable-Phenotype (%) [1]: 4%
- Population Mitochondria Different-Phenotype (%) [1]: 18%
- Population Mitotic Cells (%) [1]: 50%
- Population Normal (%) [1]: 92%
- Population Pyknosed Nuclei (%) [1]: 6%
- Population Tubulin-Different-Phenotype (%) [1]: 12%
- Total Cell Count [1]: 77
- Population Apoptotic (%) [2]: 66%
- Population Fragmented Nuclei (%) [2]: 15%
- Population Healthy Nuclei (%) [2]: 80%
- Population Hoechst High Intensity Objects (%) [2]: 6%
- Population Membrane Permeable-Phenotype (%) [2]: 3%
- Population Mitochondria Different-Phenotype (%) [2]: 21%
- Population Mitotic Cells (%) [2]: 33%
- Population Normal (%) [2]: 93%
- Population Pyknosed Nuclei (%) [2]: 3%
- Population Tubulin-Different-Phenotype (%) [2]: 27%
- Total Cell Count [2]: 72
- Population Apoptotic (%) [3]: 31%
- Population Fragmented Nuclei (%) [3]: 8%
- Population Healthy Nuclei (%) [3]: 81%
- Population Hoechst High Intensity Objects (%) [3]: 5%
- Population Membrane Permeable-Phenotype (%) [3]: 58%
- Population Mitochondria Different-Phenotype (%) [3]: 27%
- Population Mitotic Cells (%) [3]: 68%
- Population Normal (%) [3]: 94%
- Population Pyknosed Nuclei (%) [3]: 10%
- Population Tubulin-Different-Phenotype (%) [3]: 85%
- Total Cell Count [3]: 104
- Population Apoptotic (%) [4]: 0%
- Population Fragmented Nuclei (%) [4]: 14%
- Population Healthy Nuclei (%) [4]: 77%
- Population Hoechst High Intensity Objects (%) [4]: 22%
- Population Membrane Permeable-Phenotype (%) [4]: 3%
- Population Mitochondria Different-Phenotype (%) [4]: 3%
- Population Mitotic Cells (%) [4]: 100%
- Population Normal (%) [4]: 77%
- Population Pyknosed Nuclei (%) [4]: 8%
- Population Tubulin-Different-Phenotype (%) [4]: 11%
- Total Cell Count [4]: 81
- Population Apoptotic (%) [5]: 40%
- Population Fragmented Nuclei (%) [5]: 10%
- Population Healthy Nuclei (%) [5]: 82%
- Population Hoechst High Intensity Objects (%) [5]: 3%
- Population Membrane Permeable-Phenotype (%) [5]: 3%
- Population Mitochondria Different-Phenotype (%) [5]: 13%
- Population Mitotic Cells (%) [5]: 60%
- Population Normal (%) [5]: 96%
- Population Pyknosed Nuclei (%) [5]: 7%
- Population Tubulin-Different-Phenotype (%) [5]: 9%
- Total Cell Count [5]: 89
- Population Apoptotic (%) [6]: 0%
- Population Fragmented Nuclei (%) [6]: 14%
- Population Healthy Nuclei (%) [6]: 80%
- Population Hoechst High Intensity Objects (%) [6]: 1%
- Population Membrane Permeable-Phenotype (%) [6]: 5%
- Population Mitochondria Different-Phenotype (%) [6]: 18%
- Population Mitotic Cells (%) [6]: 100%
- Population Normal (%) [6]: 98%
- Population Pyknosed Nuclei (%) [6]: 5%
- Population Tubulin-Different-Phenotype (%) [6]: 32%
- Total Cell Count [6]: 86
- Population Apoptotic (%) [7]: 41%
- Population Fragmented Nuclei (%) [7]: 11%
- Population Healthy Nuclei (%) [7]: 71%
- Population Hoechst High Intensity Objects (%) [7]: 6%
- Population Membrane Permeable-Phenotype (%) [7]: 47%
- Population Mitochondria Different-Phenotype (%) [7]: 32%
- Population Mitotic Cells (%) [7]: 58%
- Population Normal (%) [7]: 93%
- Population Pyknosed Nuclei (%) [7]: 17%
- Population Tubulin-Different-Phenotype (%) [7]: 87%
- Total Cell Count [7]: 133
- Population Apoptotic (%) [8]: 14%
- Population Fragmented Nuclei (%) [8]: 15%
- Population Hoechst High Intensity Objects (%) [8]: 10%
- Population Membrane Permeable-Phenotype (%) [8]: 5%
- Population Mitochondria Different-Phenotype (%) [8]: 10%
- Population Mitotic Cells (%) [8]: 85%
- Population Normal (%) [8]: 89%
- Population Pyknosed Nuclei (%) [8]: 13%
- Population Tubulin-Different-Phenotype (%) [8]: 15%
- Total Cell Count [8]: 109
- Population Apoptotic (%) [9]: 64%
- Population Fragmented Nuclei (%) [9]: 6%
- Population Healthy Nuclei (%) [9]: 83%
- Population Hoechst High Intensity Objects (%) [9]: 3%
- Population Membrane Permeable-Phenotype (%) [9]: 1%
- Population Mitochondria Different-Phenotype (%) [9]: 7%
- Population Mitotic Cells (%) [9]: 35%
- Population Normal (%) [9]: 96%
- Population Pyknosed Nuclei (%) [9]: 9%
- Population Tubulin-Different-Phenotype (%) [9]: 4%
- Total Cell Count [9]: 116
- Population Apoptotic (%) [10]: 50%
- Population Fragmented Nuclei (%) [10]: 9%
- Population Healthy Nuclei (%) [10]: 84%
- Population Hoechst High Intensity Objects (%) [10]: 2%
- Population Membrane Permeable-Phenotype (%) [10]: 6%
- Population Mitochondria Different-Phenotype (%) [10]: 25%
- Population Mitotic Cells (%) [10]: 50%
- Population Normal (%) [10]: 97%
- Population Pyknosed Nuclei (%) [10]: 5%
- Population Tubulin-Different-Phenotype (%) [10]: 34%
- Total Cell Count [10]: 123
- Population Apoptotic (%) [11]: 55%
- Population Fragmented Nuclei (%) [11]: 9%
- Population Healthy Nuclei (%) [11]: 72%
- Population Hoechst High Intensity Objects (%) [11]: 3%
- Population Membrane Permeable-Phenotype (%) [11]: 24%
- Population Mitochondria Different-Phenotype (%) [11]: 24%
- Population Mitotic Cells (%) [11]: 45%
- Population Normal (%) [11]: 96%
- Population Pyknosed Nuclei (%) [11]: 18%
- Population Tubulin-Different-Phenotype (%) [11]: 55%
- Total Cell Count [11]: 181
- Population Apoptotic (%) [12]: 25%
- Population Fragmented Nuclei (%) [12]: 7%
- Population Healthy Nuclei (%) [12]: 82%
- Population Membrane Permeable-Phenotype (%) [12]: 6%
- Population Mitochondria Different-Phenotype (%) [12]: 10%
- Population Mitotic Cells (%) [12]: 75%
- Population Pyknosed Nuclei (%) [12]: 10%
- Population Tubulin-Different-Phenotype (%) [12]: 13%
- Total Cell Count [12]: 148

SMILES: NC(=O)c1cccc(-c2cc(Nc3ccc(OC(F)(F)F)cc3)ncn2)c1
- Population Apoptotic (%) [1]: 27%
- Population Fragmented Nuclei (%) [1]: 5%
- Population Healthy Nuclei (%) [1]: 89%
- Population Hoechst High Intensity Objects (%) [1]: 1%
- Population Membrane Permeable-Phenotype (%) [1]: 8%
- Population Mitochondria Different-Phenotype (%) [1]: 24%
- Population Mitotic Cells (%) [1]: 72%
- Population Normal (%) [1]: 98%
- Population Pyknosed Nuclei (%) [1]: 5%
- Population Tubulin-Different-Phenotype (%) [1]: 25%
- Total Cell Count [1]: 640
- Population Apoptotic (%) [2]: 0%
- Population Fragmented Nuclei (%) [2]: 16%
- Population Healthy Nuclei (%) [2]: 81%
- Population Hoechst High Intensity Objects (%) [2]: 16%
- Population Membrane Permeable-Phenotype (%) [2]: 13%
- Population Mitochondria Different-Phenotype (%) [2]: 36%
- Population Mitotic Cells (%) [2]: 100%
- Population Normal (%) [2]: 84%
- Population Pyknosed Nuclei (%) [2]: 1%
- Population Tubulin-Different-Phenotype (%) [2]: 29%
- Total Cell Count [2]: 738
- Population Apoptotic (%) [3]: 56%
- Population Fragmented Nuclei (%) [3]: 5%
- Population Healthy Nuclei (%) [3]: 86%
- Population Hoechst High Intensity Objects (%) [3]: 3%
- Population Membrane Permeable-Phenotype (%) [3]: 7%
- Population Mitochondria Different-Phenotype (%) [3]: 26%
- Population Mitotic Cells (%) [3]: 43%
- Population Normal (%) [3]: 96%
- Population Tubulin-Different-Phenotype (%) [3]: 16%
- Total Cell Count [3]: 201
- Population Apoptotic (%) [4]: 45%
- Population Fragmented Nuclei (%) [4]: 4%
- Population Healthy Nuclei (%) [4]: 87%
- Population Hoechst High Intensity Objects (%) [4]: 9%
- Population Membrane Permeable-Phenotype (%) [4]: 12%
- Population Mitochondria Different-Phenotype (%) [4]: 24%
- Population Mitotic Cells (%) [4]: 54%
- Population Normal (%) [4]: 90%
- Population Pyknosed Nuclei (%) [4]: 8%
- Population Tubulin-Different-Phenotype (%) [4]: 13%
- Total Cell Count [4]: 125
- Population Apoptotic (%) [5]: 27%
- Population Fragmented Nuclei (%) [5]: 2%
- Population Healthy Nuclei (%) [5]: 93%
- Population Hoechst High Intensity Objects (%) [5]: 0%
- Population Membrane Permeable-Phenotype (%) [5]: 3%
- Population Mitochondria Different-Phenotype (%) [5]: 23%
- Population Mitotic Cells (%) [5]: 72%
- Population Normal (%) [5]: 99%
- Population Tubulin-Different-Phenotype (%) [5]: 31%
- Total Cell Count [5]: 576
- Population Apoptotic (%) [6]: 20%
- Population Fragmented Nuclei (%) [6]: 8%
- Population Healthy Nuclei (%) [6]: 87%
- Population Hoechst High Intensity Objects (%) [6]: 6%
- Population Membrane Permeable-Phenotype (%) [6]: 14%
- Population Mitochondria Different-Phenotype (%) [6]: 42%
- Population Mitotic Cells (%) [6]: 80%
- Population Normal (%) [6]: 93%
- Population Pyknosed Nuclei (%) [6]: 3%
- Population Tubulin-Different-Phenotype (%) [6]: 44%
- Total Cell Count [6]: 747
- Population Apoptotic (%) [7]: 16%
- Population Fragmented Nuclei (%) [7]: 6%
- Population Healthy Nuclei (%) [7]: 90%
- Population Hoechst High Intensity Objects (%) [7]: 0%
- Population Membrane Permeable-Phenotype (%) [7]: 5%
- Population Mitochondria Different-Phenotype (%) [7]: 19%
- Population Mitotic Cells (%) [7]: 83%
- Population Normal (%) [7]: 99%
- Population Pyknosed Nuclei (%) [7]: 4%
- Population Tubulin-Different-Phenotype (%) [7]: 20%
- Total Cell Count [7]: 281
- Population Apoptotic (%) [8]: 14%
- Population Fragmented Nuclei (%) [8]: 4%
- Population Healthy Nuclei (%) [8]: 88%
- Population Hoechst High Intensity Objects (%) [8]: 7%
- Population Membrane Permeable-Phenotype (%) [8]: 8%
- Population Mitochondria Different-Phenotype (%) [8]: 25%
- Population Mitotic Cells (%) [8]: 85%
- Population Normal (%) [8]: 92%
- Population Pyknosed Nuclei (%) [8]: 7%
- Population Tubulin-Different-Phenotype (%) [8]: 19%
- Total Cell Count [8]: 145
